According to ChEMBL document CHEMBL6182837, “Discovery and biological evaluation of nitrofuranyl-pyrazolopyrimidine hybrid conjugates as potent antimicrobial agents targeting Staphylococcus aureus and methicillin-resistant S. aureus” (RSC Med Chem, 2025):
Values after ≈ are worked out from the molar mass of the structure shown. Active and inactive are the calls of the source. No cut-off for these calls is given here.

Legend:
[1] = Cmax in male Balb/c mouse at 30 mg/kg, po by LC-MS/MS analysis; format: ADME, organism-based; conditions: in vivo
Method in brief: (§1)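 Balb/c mice dosed 1 mg kg−1 intravenously or 30 mg kg−1 orally (2.5 mg kg−1 oral also given); plasma PK parameters derived.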

J774.A1 = assay: Cytotoxicity against mouse J774.A1 cells up to 200 ug/ml incubated for 24 hrs by absorbance based assay
Staphylococcus aureus [2] = assay: Additive antibacterial activity against Staphylococcus aureus ATCC 29213 assessed as fractional inhibitory concentration index at 0.02 ug/ml incubated up to 24 hrs in presence of rifampicin by checkerboard analysis; format: functional; conditions: dose 0.02 µg/ml
Method in brief: (§2)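 Checkerboard microdilution in cation-adjusted MHB, done per CLSI. The compound and partner antibiotic were dissolved in DMSO. The antibiotic was serially diluted across the plate and the compound was twofold serially diluted into the wells to make the combinations. Each well received 0.1 ml of inoculum, a 0.5 McFarland suspension (1.5 × 10^8 CFU ml−1) diluted 1:100 in MHB. Plates were incubated 24 h at 37 °C, then read with Alamar blue (0.04%). FIC index was calculated.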

[3] = AUC (0 to t) in male Balb/c mouse at 30 mg/kg, po by LC-MS/MS analysis; format: ADME, organism-based; conditions: in vivo; method in brief: as §1
Staphylococcus aureus [4] = assay: Bactericidal activity against methicillin-resistant Staphylococcus aureus ATCC 15187 assessed as reduction in bacterial count incubated for 2 to 24 hrs by time-kill assay; format: functional, organism-based; conditions: time 2-24 hrs
Staphylococcus aureus [5] = assay: Antibacterial activity against Ciprofloxacin-sensitive Staphylococcus aureus […] by Alamar blue staining based analysis; format: functional
Staphylococcus aureus [6] = assay: Bactericidal activity against Staphylococcus aureus ATCC 29213 assessed as reduction in bacterial count at 2 to 4 times MIC incubated for 2 to 24 hrs by time-kill assay relative to control; format: functional; set-up: scale not given: the % may be the effect or the level left; conditions: time 2-24 hrs
[7] = Lipophilicity, logP of compound; format: physicochemical; conditions: octanol/water
Staphylococcus aureus [8] = assay: Antibacterial activity against methicillin-resistant Staphylococcus aureus ATCC 15187 incubated for 24 hrs by Alamar blue staining based microdilution method; format: functional
Staphylococcus aureus [9] = assay: Synergistic bactericidal activity against methicillin-resistant Staphylococcus aureus ATCC 15187 assessed as reduction in bacterial count at 0.075 ug/ml measured after 24 hrs in presence of rifampicin by time-kill assay; format: functional, organism-based; conditions: dose 0.075 µg/ml
[10] = Protein binding in plasma (unknown origin); format: ADME, cell-free
Staphylococcus aureus [11] = assay: Antibacterial activity against methicillin-resistant Staphylococcus aureus ATCC 15187 infected in male Balb/c/c mouse assessed as reduction in bacterial load in lung at 50 to 100 mg/kg measured after 24 hrs by colony counting method; format: functional, organism-based; conditions: dose 50-100 mg/kg
Method in brief: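 Mouse peritonitis model: 0.1 ml MRSA suspension (10^8 CFU ml−1) given intraperitoneally; treatment intraperitoneal at 50 or 100 mg kg−1 at 2 and 5 h post-infection, with saline and vancomycin (50 mg kg−1) controls; killed at 24 h; kidney and lung homogenates plated on Mueller–Hinton agar with 20 μg ml−1 ciprofloxacin, 24 h; CFU ml−1; unpaired t-test.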

Staphylococcus aureus [12] = assay: Bactericidal activity against methicillin-resistant Staphylococcus aureus ATCC 15187 assessed as reduction in bacterial count at 1 to 4 times MIC by time-kill assay; format: functional, organism-based; conditions: time 2-24 hrs
Staphylococcus aureus [13] = assay: Induction of resistance development in Staphylococcus aureus ATCC 29213 assessed as fold increase in MIC at 0.5 MIC measured after 20 passages relative to control; format: functional
Method in brief: (§3)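 Bacteria were serially passaged for 20 days after exposure to a sublethal drug concentration. MIC was determined at each passage. Vancomycin and norfloxacin were run as control agents.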

Staphylococcus aureus [14] = assay: Additive antibacterial activity against methicillin-resistant Staphylococcus aureus ATCC 15187 assessed as fractional inhibitory concentration index at 0.075 ug/ml incubated up to 24 hrs in presence of vancomycin by checkerboard analysis; format: functional; conditions: dose 0.075 µg/ml; method in brief: as §2
Staphylococcus aureus [15] = assay: Bactericidal activity against methicillin-resistant Staphylococcus aureus ATCC 15187 assessed as reduction in bacterial count at 4 times MIC measured for 2 hrs by time-kill assay; format: functional, organism-based
Staphylococcus aureus [16] = assay: Synergistic bactericidal activity against Staphylococcus aureus ATCC 29213 assessed as reduction in bacterial count at 0.02 ug/ml incubated up to 8 hrs in presence of vancomycin by time-kill assay; format: functional; conditions: dose 0.02 µg/ml
Method in brief: (§4)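 Time-kill with compound combined with vancomycin at synergistic concentrations (from checkerboard FIC) against S. aureus; CFU followed up to 8 h and at 24 h.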

[17] = Hemolytic activity in rabbit erythrocytes up to 200 ug/ml incubated for 4 hrs by absorbance based assay; format: toxicity, cell-based, Oryctolagus cuniculus; conditions: erythrocyte, dose < 200 µg/ml
Staphylococcus aureus [18] = assay: Disruption of cell membrane integrity in methicillin-resistant Staphylococcus aureus ATCC 15187 assessed as red fluorescence at 1 to 2 times MIC incubated for 2.5 hrs by DAPI/PI staining based fluorescence microscopy; format: functional, organism-based
Method in brief: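 Bacteria treated at 1× and 2× MIC, with vancomycin 2× MIC as control and an untreated blank; stained with DAPI (all cells) and propidium iodide (membrane-damaged cells); imaged by fluorescence microscopy, red PI signal taken as membrane damage.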

[19] = Volume of distribution in male Balb/c mouse at 30 mg/kg, po by LC-MS/MS analysis; format: ADME, organism-based; conditions: in vivo; method in brief: as §1
Staphylococcus aureus [20] = assay: Antibacterial activity against Staphylococcus aureus SA-K2192 overexpressing TetK by Alamar blue staining based analysis; format: functional
Staphylococcus aureus [21] = assay: Inhibition of biofilm formation of methicillin-resistant Staphylococcus aureus ATCC 15187 incubated for 27 hrs by absorbance based method; format: functional, organism-based
Staphylococcus aureus [22] = assay: Bactericidal activity against Staphylococcus aureus ATCC 29213 assessed as reduction in bacterial count at 2 to 4 times MIC incubated for 2 hrs by time-kill assay
[23] = Cytotoxicity in human HepG2 cells incubated for 24 hrs by MTT assay; format: toxicity, cell-based
Method in brief: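 HepG2 cells, 1 × 10^4 per well in DMEM/10% FBS, 24 h attachment; compounds 200 to 0.19 μg ml−1 for 24 h at 37 °C, 5% CO2; MTT 2.5 mg ml−1 for 3 h, formazan in DMSO, OD 570 nm; doxorubicin 10 μM control.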

[24] = Clearance in male Balb/c mouse at 1 mg/kg, iv by LC-MS/MS analysis; format: ADME, organism-based; conditions: in vivo; method in brief: as §1
Staphylococcus aureus [25] = assay: Synergistic bactericidal activity against Staphylococcus aureus ATCC 29213 assessed as reduction in bacterial count at 0.02 ug/ml measured after 24 hrs in presence of vancomycin by time-kill assay; format: functional, organism-based; conditions: dose 0.02 µg/ml; method in brief: as §4
Staphylococcus aureus [26] = assay: Antibacterial activity against Staphylococcus aureus ATCC 29213 incubated for 24 hrs by Alamar blue staining based microdilution method; format: functional
Staphylococcus aureus [27] = assay: Synergistic antibacterial activity against methicillin-resistant Staphylococcus aureus ATCC 15187 assessed as fractional inhibitory concentration index at 0.075 ug/ml incubated up to 24 hrs in presence of rifampicin by checkerboard analysis; format: functional; conditions: dose 0.075 µg/ml; method in brief: as §2
Staphylococcus aureus [28] = assay: Induction of resistance development in methicillin-resistant Staphylococcus aureus ATCC 15187 assessed as fold increase in MIC at 0.5 MIC measured after 20 passages relative to control; format: functional; method in brief: as §3

In the case of CCCc1nn(C)c2c(Nc3ccc(O)cc3)nc(-c3ccc([N+](=O)[O-])o3)nc12, the Cmax [1] is reported as 2010 ng/mL, the Activity (J774.A1) is reported as “Non-toxic” and the “fractional inhibitory concentration index (FICI)” value (Staphylococcus aureus [2]) is reported as 0.7. For the same compound, the AUC(0-t) [3] was 3150 ng·h/mL, the Activity (Staphylococcus aureus [4]) was “Dose-dependent-effect” and the MIC (Staphylococcus aureus [5]) was 0.3 µg/mL (≈ 0.761 µM). It also gave an Activity (Staphylococcus aureus [6]) of 99.9%, a logP [7] of 2.92 and an MIC (Staphylococcus aureus [8]) of 0.15 µg/mL (≈ 0.38 µM). For the same compound, the Activity (Staphylococcus aureus [9]) was “Moderate_effect”, the PPB [10] was 99.1% and the Activity (Staphylococcus aureus [11]) was “Active; Significantly Lesser Effect Was Observed At 50 To 100 Mg/Kg Compared To Vancomycin”. The Activity (Staphylococcus aureus [12]) was “Time-dependent-effect”, the “fold change (FC)” value (Staphylococcus aureus [13]) was 200 and the “fractional inhibitory concentration index (FICI)” value (Staphylococcus aureus [14]) was 1. The Activity (Staphylococcus aureus [15]) was “Active”, the Activity (Staphylococcus aureus [16]) was greater than 10 log10CFU and the Activity [17] was “Non-toxic”. The Activity (Staphylococcus aureus [18]) was “Active”, the Vd [19] was 4.75 L/kg and the MIC (Staphylococcus aureus [20]) was 0.3 µg/mL (≈ 0.761 µM). The inhibition (Staphylococcus aureus [21]) was “Dose-dependent-effect”, the Activity (Staphylococcus aureus [22]) was “Active” and the IC50 at 24 h [23] was greater than 50 µg/mL. The clearance [24] was 176 mL/min/kg, the Activity (Staphylococcus aureus [25]) was “inactive” and the MIC (Staphylococcus aureus [26]) was 0.64 µg/mL (≈ 1.62 µM). For the same compound, the “fractional inhibitory concentration index (FICI)” value (Staphylococcus aureus [27]) was 0.5 and the “fold change (FC)” value (Staphylococcus aureus [28]) was 3200.
